From ChEMBL document CHEMBL1139486, “Novel benzopyridothiadiazepines as potential active antitumor agents” (J Med Chem, 2005)

Columns and labels:
L1210 [1] = experiment: Antiproliferative activity against mouse L1210 cells after 48 hrs relative control; type: functional, cell-based; conditions: L1210, 48 h
Outline: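 L1210 cells grown in RPMI 1640 with 10% fetal calf serum, 2 mM L-glutamine, penicillin/streptomycin and 10 mM HEPES (pH 7.4). Cells were exposed 48 h to graded drug concentrations, then MTT was added for 4 h at 37 °C. Formazan was dissolved in DMSO and OD read at 540 nm. IC50 came from linear regression on the linear part of the dose-response curve, in triplicate.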

L1210 [2] = experiment: Cell cycle perturbations in mouse L1210 cells assessed as accumulation in G1 phase after 21 hrs at 5 uM relative to control; type: functional
Outline: (§1)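 L1210 cells in RPMI 1640 with 10% fetal calf serum, 2 mM L-glutamine, antibiotics and 10 mM HEPES (pH 7.4) were exposed for 21 h (two doubling times). They were fixed in 70% ethanol and stained 30 min at 20 °C in D-PBS with […] RNAse and […] propidium iodide. 10⁴ cells per sample were analysed by flow cytometry for % G1, S, G2+M and 8N.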

L1210 [3] = experiment: Cell cycle perturbations in mouse L1210 cells assessed as accumulation in S phase after 21 hrs at 5 uM relative to control; type: functional; outline: as §1
L1210 [4] = experiment: Cell cycle perturbations in mouse L1210 cells assessed as accumulation in G2+M phase after 21 hrs at 5 uM relative to control; type: functional; outline: as §1
L1210 [5] = experiment: Cell cycle perturbations in mouse L1210 cells assessed as accumulation in 8N phase after 21 hrs at 5 uM relative to control; type: functional; outline: as §1
L1210 [6] = experiment: Cell cycle perturbations in mouse L1210 cells assessed as accumulation in G1 phase after 21 hrs at 2.5 uM relative to control; type: functional
L1210 [7] = experiment: Cell cycle perturbations in mouse L1210 cells assessed as accumulation in S phase after 21 hrs at 2.5 uM relative to control; type: functional
L1210 [8] = experiment: Cell cycle perturbations in mouse L1210 cells assessed as accumulation in G2+M phase after 21 hrs at 2.5 uM relative to control; type: functional
L1210 [9] = experiment: Cell cycle perturbations in mouse L1210 cells assessed as accumulation in 8N phase after 21 hrs at 2.5 uM relative to control; type: functional
DU-145 = experiment: Antiproliferative activity against DU145 cells; type: functional, Homo sapiens
P388 = experiment: Antiproliferative activity against P388 cells; type: functional, Mus musculus
A549 = experiment: Antiproliferative activity against A549 cells; type: functional, Homo sapiens
[10] = Antiproliferative activity against KB3-1 cells; type: functional, Homo sapiens, KB 3-1
[11] = Antiproliferative activity against adriamycin-resistant KB A1 cells; type: functional, Homo sapiens
IGROV-1 = experiment: Antiproliferative activity against IGROV1 cells; type: functional, Homo sapiens
L1210 [12] = experiment: Cell cycle perturbations in mouse L1210 cells assessed as accumulation in G1 phase after 21 hrs at 1 uM relative to control; type: functional
L1210 [13] = experiment: Cell cycle perturbations in mouse L1210 cells assessed as accumulation in S phase after 21 hrs at 1 uM relative to control; type: functional
L1210 [14] = experiment: Cell cycle perturbations in mouse L1210 cells assessed as accumulation in G2+M phase after 21 hrs at 1 uM relative to control; type: functional
L1210 [15] = experiment: Cell cycle perturbations in mouse L1210 cells assessed as accumulation in 8N phase after 21 hrs at 1 uM relative to control; type: functional
Tubulin = experiment: Inhibition of tubulin polymerization; type: protein-complex assay, Homo sapiens
L1210 [16] = experiment: Cell cycle perturbations in mouse L1210 cells assessed as accumulation in G1 phase after 21 hrs at 0.2 uM relative to control; type: functional
L1210 [17] = experiment: Cell cycle perturbations in mouse L1210 cells assessed as accumulation in S phase after 21 hrs at 0.2 uM relative to control; type: functional
L1210 [18] = experiment: Cell cycle perturbations in mouse L1210 cells assessed as accumulation in G2+M phase after 21 hrs at 0.2 uM relative to control; type: functional
L1210 [19] = experiment: Cell cycle perturbations in mouse L1210 cells assessed as accumulation in 8N phase after 21 hrs at 0.2 uM relative to control; type: functional
L1210 [20] = experiment: Cell cycle perturbations in mouse L1210 cells assessed as accumulation in G1 phase after 21 hrs at 0.5 uM relative to control; type: functional
L1210 [21] = experiment: Cell cycle perturbations in mouse L1210 cells assessed as accumulation in S phase after 21 hrs at 0.5 uM relative to control; type: functional
L1210 [22] = experiment: Cell cycle perturbations in mouse L1210 cells assessed as accumulation in G2+M phase after 21 hrs at 0.5 uM relative to control; type: functional
L1210 [23] = experiment: Cell cycle perturbations in mouse L1210 cells assessed as accumulation in 8N phase after 21 hrs at 0.5 uM relative to control; type: functional
L1210 [24] = experiment: Cell cycle perturbations in mouse L1210 cells assessed as accumulation in G1 phase after 21 hrs at 2 uM relative to control; type: functional; outline: as §1
L1210 [25] = experiment: Cell cycle perturbations in mouse L1210 cells assessed as accumulation in S phase after 21 hrs at 2 uM relative to control; type: functional; outline: as §1
L1210 [26] = experiment: Cell cycle perturbations in mouse L1210 cells assessed as accumulation in G2+M phase after 21 hrs at 2 uM relative to control; type: functional; outline: as §1
L1210 [27] = experiment: Cell cycle perturbations in mouse L1210 cells assessed as accumulation in 8N phase after 21 hrs at 2 uM relative to control; type: functional; outline: as §1

SMILES | IC50 (L1210 [1]) | further results
COc1ccc(CCN2C=CC=C3C2=Nc2ccccc2N(Cc2ccc(OC)cc2)S3(=O)=O)cc1 | > 100 µM | 
COc1ccc(CN2c3ccccc3N(Cc3ccc(OC)cc3)S(=O)(=O)c3cccnc32)cc1 | > 100 µM | 
COc1ccc(CCCN2C=CC=C3C2=Nc2cc(OC)ccc2S(=O)(=O)N3C)cc1 | > 50 µM | 
COc1ccc(CCN2c3cc(Cl)ccc3N(C)S(=O)(=O)c3cccnc32)cc1 | > 100 µM | 
COc1ccc(CCN2c3cc(C)ccc3N(C)S(=O)(=O)c3cccnc32)cc1 | > 10 µM | 
COc1ccc(CCCN2C=CC=C3C2=Nc2ccccc2S(=O)(=O)N3C)cc1 | > 10 µM | 
COc1ccc(CCCN2C=CC=C3C2=Nc2cc(C)ccc2S(=O)(=O)N3C)cc1 | > 10 µM | 
COc1cc(CCN2c3ccccc3S(=O)(=O)N(C)c3cccnc32)cc(OC)c1OC | > 10 µM | 
COc1ccc(CN2C=CC=C3C2=Nc2ccccc2S(=O)(=O)N3C)cc1 | > 10 µM | 
COc1ccc(CN2c3ccccc3S(=O)(=O)N(C)c3cccnc32)cc1 | > 10 µM | 
COc1ccc(CN2c3cc(C)ccc3S(=O)(=O)N(C)c3cccnc32)cc1 | > 10 µM | 
COc1ccc(CCN2c3ccccc3S(=O)(=O)N(C)c3cccnc32)cc1 | > 10 µM | 
COc1ccc(CN2C=CC=C3C2=Nc2cc(OC)ccc2S(=O)(=O)N3C)cc1 | > 50 µM | 
COc1ccc(CCN2c3ccccc3N(C)S(=O)(=O)c3cccnc32)cc1 | > 10 µM | 
COc1ccc(CCN2c3cc(OC)ccc3N(C)S(=O)(=O)c3cccnc32)cc1 | > 10 µM | 
COc1ccc(CCCN2C=CC=C3C2=Nc2ccc(Cl)cc2S(=O)(=O)N3C)cc1 | > 10 µM | 

SMILES | IC50 (L1210 [1]) | further results
COc1ccc(CN2C=CC=C3C2=Nc2ccc(Cl)cc2S(=O)(=O)N3C)cc1 | > 10 µM | 
COc1ccc(CCN2C=CC=C3C2=Nc2cc(OC)ccc2S(=O)(=O)N3C)cc1 | > 10 µM | 
COc1ccc(CN2c3cc(C(F)(F)F)ccc3S(=O)(=O)N(C)c3cccnc32)cc1 | > 10 µM | 
COc1cc(CN2C=CC=C3C2=Nc2ccccc2S(=O)(=O)N3C)cc(OC)c1OC | > 10 µM | 
CN(C)CCOc1ccc(CCN2C=CC=C3C2=Nc2ccccc2S(=O)(=O)N3C)cc1 | > 10 µM | 
COc1cc(CN2c3ccccc3S(=O)(=O)N(C)c3cccnc32)cc(OC)c1OC | > 10 µM | 
COc1ccc(CCCN2c3ccccc3N(C)S(=O)(=O)c3cccnc32)cc1 | > 10 µM | 
COc1ccc(CN2C=CC=C3C2=Nc2ccccc2N(Cc2ccc(OC)cc2)S3(=O)=O)cc1 | > 100 µM | 
COc1ccc(CN2c3cc(Cl)ccc3S(=O)(=O)N(C)c3cccnc32)cc1 | > 10 µM | 
COc1ccc(CN2C=CC=C3C2=Nc2ccccc2N(C)S3(=O)=O)cc1 | > 10 µM | 
COc1ccc(CCN2c3ccccc3N(Cc3ccc(OC)cc3)S(=O)(=O)c3cccnc32)cc1 | > 100 µM | 
COc1ccc(CCN2c3cc(Cl)ccc3S(=O)(=O)N(C)c3cccnc32)cc1 | > 10 µM | 
CN1C2=CC=CN(CCc3ccc(OCc4ccccc4)cc3)C2=Nc2ccccc2S1(=O)=O | > 10 µM | 
CCN(CC)CCN1c2ccccc2N(CCc2ccc(OC)cc2)c2ncccc2S1(=O)=O | > 10 µM | 
COc1ccc(CCN2c3ccc(Cl)cc3N(C)S(=O)(=O)c3cccnc32)cc1 | > 10 µM | 
COc1ccc(CCCN2C=CC=C3C2=Nc2cc(C(F)(F)F)ccc2S(=O)(=O)N3C)cc1 | > 10 µM | 

More lines, main results first:

IC50 (L1210 [1]) | SMILES | further results
1.4 µM | COc1ccc(CCN2C=CC=C3C2=Nc2cc(C)ccc2S(=O)(=O)N3C)cc1 | Activity (L1210 [2]): 5%; Activity (L1210 [3]): 8%; Activity (L1210 [4]): 19%; Activity (L1210 [5]): 68%
9 µM | COc1ccc(CN2C=CC=C3C2=Nc2cc(C)ccc2S(=O)(=O)N3C)cc1 | 
8.7 µM | COc1ccc(CN2c3cc(Cl)ccc3N(C)S(=O)(=O)c3cccnc32)cc1 | 
1.3 µM | COc1ccc(CCN2C=CC=C3C2=Nc2ccc(Cl)cc2S(=O)(=O)N3C)cc1 | Activity (L1210 [6]): 4%; Activity (L1210 [7]): 6%; Activity (L1210 [8]): 24%; Activity (L1210 [9]): 66%
1.5 µM | COc1ccc(CCN2C=CC=C3C2=Nc2cc(OC)ccc2N(C)S3(=O)=O)cc1 | Activity (L1210 [2]): 5%; Activity (L1210 [3]): 7%; Activity (L1210 [4]): 17%; Activity (L1210 [5]): 71%
> 10 µM | COc1ccc(CN2C=CC=C3C2=Nc2cc(OC)ccc2N(C)S3(=O)=O)cc1 | 
> 10 µM | COc1cc(CCN2C=CC=C3C2=Nc2ccccc2S(=O)(=O)N3C)cc(OC)c1OC | 
> 10 µM | CCN(CC)CCN1c2ccccc2N=C2C(=CC=CN2CCc2ccc(OC)cc2)S1(=O)=O | 
0.3 µM | COc1ccc(CCN2C=CC=C3C2=Nc2ccccc2S(=O)(=O)N3C)cc1 | Activity (DU-145): 0.55 µM; Activity (P388): 0.33 µM; Activity (A549): 0.45 µM; Activity [10]: 0.24 µM; Activity [11]: 0.3 µM; Activity (IGROV-1): 0.34 µM; Activity (L1210 [12]): 6%; Activity (L1210 [13]): 8%; Activity (L1210 [14]): 32%; Activity (L1210 [15]): 54%; IC50 (Tubulin): 3.8 µM
> 10 µM | COc1ccc(CN2C=CC=C3C2=Nc2cc(C(F)(F)F)ccc2S(=O)(=O)N3C)cc1 | 
9.6 µM | COc1ccc(CN2c3ccccc3N(C)S(=O)(=O)c3cccnc32)cc1 | 
> 10 µM | CN1C2=CC=CN(CCc3ccc(O)cc3)C2=Nc2ccccc2S1(=O)=O | 
> 10 µM | COc1ccc(CCN2C=CC=C3C2=Nc2cc(C(F)(F)F)ccc2S(=O)(=O)N3C)cc1 | 
6.9 µM | COc1ccc(CN2c3cc(C)ccc3N(C)S(=O)(=O)c3cccnc32)cc1 | 
> 10 µM | COc1ccc(CCCN2C=CC=C3C2=Nc2cc(Cl)ccc2S(=O)(=O)N3C)cc1 | 
8.3 µM | COc1ccc(CN2c3cc(OC)ccc3N(C)S(=O)(=O)c3cccnc32)cc1 | 
0.11 µM | COc1ccc(CCN2C=CC=C3C2=Nc2ccccc2N(C)S3(=O)=O)cc1 | Activity (DU-145): 0.14 µM; Activity (L1210 [16]): 5%; Activity (L1210 [17]): 8%; Activity (L1210 [18]): 17%; Activity (L1210 [19]): 70%; IC50 (Tubulin): 2.4 µM
8.3 µM | COc1ccc(CCCN2C=CC=C3C2=Nc2ccccc2N(C)S3(=O)=O)cc1 | 
4.1 µM | COc1ccc(CN2C=CC=C3C2=Nc2ccc(Cl)cc2N(C)S3(=O)=O)cc1 | 
5.4 µM | COc1ccc(CN2C=CC=C3C2=Nc2cc(Cl)ccc2N(C)S3(=O)=O)cc1 | 
0.19 µM | COc1ccc(CCN2C=CC=C3C2=Nc2cc(Cl)ccc2N(C)S3(=O)=O)cc1 | Activity (L1210 [12]): 8%; Activity (L1210 [13]): 10%; Activity (L1210 [14]): 19%; Activity (L1210 [15]): 63%
9.2 µM | COc1ccc(CN2C=CC=C3C2=Nc2cc(C)ccc2N(C)S3(=O)=O)cc1 | 
0.23 µM | COc1ccc(CCN2C=CC=C3C2=Nc2ccc(Cl)cc2N(C)S3(=O)=O)cc1 | Activity (L1210 [20]): 3%; Activity (L1210 [21]): 6%; Activity (L1210 [22]): 21%; Activity (L1210 [23]): 70%
0.41 µM | COc1ccc(CCN2C=CC=C3C2=Nc2cc(C)ccc2N(C)S3(=O)=O)cc1 | Activity (L1210 [24]): 2%; Activity (L1210 [25]): 2%; Activity (L1210 [26]): 12%; Activity (L1210 [27]): 84%
1.3 µM | COc1ccc(CCN2C=CC=C3C2=Nc2cc(Cl)ccc2S(=O)(=O)N3C)cc1 | Activity (L1210 [2]): 7%; Activity (L1210 [3]): 6%; Activity (L1210 [4]): 26%; Activity (L1210 [5]): 61%
1.5 µM | COc1ccc(CN2C=CC=C3C2=Nc2cc(Cl)ccc2S(=O)(=O)N3C)cc1 | 
